Reference: the RNAGym collection of RNA variant scans (doi:10.1126/science.aae0568)
Fewer inactive variants are shown than the library holds.

B1: tRNA (parent)
chain: GUUCCGUUGGCGUAAUGGUAACGCGUCUCCCUCCUAAGGAGAAGACUGCGGGUUCGAGUCCCGUACGGAACG

Variants of: B1
Assay: yeast fitness relative to wild type (ratio to wild type); higher = fitter; tRNA-Arg(CCU), competitive growth, 37 C, YPD
Summary of the method: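 Start and end populations of a pooled competition were compared by 100-nucleotide paired-end sequencing of gene amplicons. The Saccharomyces cerevisiae strains carried tRNA-Arg(CCU) gene variants at the native genomic locus, synthesised with a 3% per-site mutation rate at 69 sites, and competed in YPD at 37°C for 24 hours in six parallel replicates. Darwinian fitness relative to wild type was based on the change in genotype frequencies. Genotypes required ≥ 100 starting reads, and estimates < 0.5 were set to 0.5.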

Compared with G25A C30G C49U, G25A G48A is higher in yeast fitness: 0.594 for the first, 0.981 for the second.

Compared with G25C C46A G58A G63U, G25C C60G is higher in yeast fitness: 0.604 for the first, 0.665 for the second.

Compared with G25C A40C C49U, G25C C49G is higher in yeast fitness: 0.76 for the first, 0.781 for the second.

Compared with G25C C33A A57U A69U, G25C A45C A70C is higher in yeast fitness: 0.548 for the first, 0.677 for the second.

First: G25A G41A A70U
Second: G25A G38C A42C
The yeast fitness of the first is higher: 0.713 for the first, at most 0.5 for the second.

Compared with G25A G51C, G25A C34U A43U is lower in yeast fitness: 0.575 for the first, at most 0.5 for the second.

First: G25A C31U G38C G48A
Second: G25A C31A A45C G50A
The yeast fitness of the first is higher: 0.651 for the first, 0.536 for the second.

Going from G25C C34G to G25C C55U A69U, the yeast fitness rises from 0.551 to 0.609.

Compared with G25A C30A G67U, G25A G44C is higher in yeast fitness: 0.776 for the first, 1.04 for the second.

Going from G25A C31U A43C A57C to G25A C60G G63C, the yeast fitness rises from at most 0.5 to 0.548.

Compared with G25C C66G, G25C C66U is higher in yeast fitness: 0.639 for the first, 0.972 for the second.

Compared with G25C C66A, G25C C27G is lower in yeast fitness: 0.677 for the first, 0.553 for the second.

Compared with G25A C46A, G25A G50C U54C is lower in yeast fitness: 0.876 for the first, 0.627 for the second.

First: G25A C62U G68A
Second: G25C C27G C46G C55A
The yeast fitness of the first is higher: 0.641 for the first, at most 0.5 for the second.

Going from G25C A57G to G25C C34G A45U, the yeast fitness falls from 0.892 to at most 0.5.

Compared with G25A G50A C66U, G25A C55U is higher in yeast fitness: 0.629 for the first, 0.84 for the second.

First: G25A C55A
Second: G25C G39A
The yeast fitness of the first is lower: 0.725 for the first, 0.787 for the second.

Compared with G25C C33G A43C A57C G63C, G25A C49U A70C is higher in yeast fitness: at most 0.5 for the first, 0.845 for the second.

First: G25C C31A A65C
Second: G25A U59A
The yeast fitness of the first is lower: 0.678 for the first, 1.06 for the second.

Compared with G25C C34G G51A, G25C C62G is higher in yeast fitness: at most 0.5 for the first, 0.877 for the second.

G25C C34U A37U A40U and G25A C30G G58C C66A cannot be ordered by yeast fitness: at most 0.5 for the first, at most 0.5 for the second.

Compared with G25A U26A C31U G38A A42G A43U G67C, G25C C30U A70C is lower in yeast fitness: 0.613 for the first, 0.596 for the second.

Compared with G25A C49U U59G, G25A C49A is higher in yeast fitness: 0.54 for the first, 0.691 for the second.

G25C C27A C30G and G25A G41A G51C C60U cannot be ordered by yeast fitness: at most 0.5 for the first, at most 0.5 for the second.

G25C A42U A43G U53C A65G and G25C A40G C61G G63A A69U cannot be ordered by yeast fitness: at most 0.5 for the first, at most 0.5 for the second.

Compared with G25A U28A A43U, G25C C29U C30U U35C A40C is lower in yeast fitness: 0.835 for the first, at most 0.5 for the second.

Going from G25C C29G U32G A43U G50A to G25C C31A A69C, the yeast fitness rises from at most 0.5 to 0.585.

Compared with G25C A37U G48A C61U, G25C G38A is higher in yeast fitness: at most 0.5 for the first, 0.951 for the second.

First: G25A C60U
Second: G25C C29G A40U
The yeast fitness of the first is higher: 0.808 for the first, at most 0.5 for the second.

First: G25C C29U
Second: G25C C29G
The yeast fitness of the first is lower: 0.688 for the first, 0.703 for the second.

G25A C46A G52C G68A and G25A C29A G38A cannot be ordered by yeast fitness: at most 0.5 for the first, at most 0.5 for the second.

Going from G25A C60A A69G to G25A G41C G58A, the yeast fitness rises from at most 0.5 to 0.975.

Going from G25C G38C C49U A57U C66A to G25A C55G U59A G63A, the yeast fitness falls from 0.571 to at most 0.5.

Going from G25A G41A G67A to G25A C29U C66U, the yeast fitness rises from 0.59 to 0.747.

G25C C33U C49A U53A and G25A G44C G52A C62G A69G cannot be ordered by yeast fitness: at most 0.5 for the first, at most 0.5 for the second.

Compared with G25A U47C C60U, G25C C31G is higher in yeast fitness: 0.587 for the first, 0.704 for the second.

Compared with G25C C31A, G25A G41A G56A is higher in yeast fitness: 0.677 for the first, 0.871 for the second.

Going from G25C C30U A69C to G25C A43C C49U, the yeast fitness rises from 0.606 to 0.632.

Going from G25C G39A G58C to G25A C31U G38C C62U, the yeast fitness rises from 0.663 to 0.697.

Compared with G25A C61U G63C, G25C C31G C34G A57C is lower in yeast fitness: 0.528 for the first, at most 0.5 for the second.

Compared with G25C C61A, G25A C33G A57G G58A U59C A65U is lower in yeast fitness: 0.75 for the first, at most 0.5 for the second.

First: G25C C33A A43C G68A
Second: G25A C49U C55U
The yeast fitness of the first is lower: at most 0.5 for the first, 0.683 for the second.

G25C C29A G52A C66U and G25A C29G U54G C61G cannot be ordered by yeast fitness: at most 0.5 for the first, at most 0.5 for the second.

First: G25C A43U A45G
Second: G25A U47G C49A
The yeast fitness of the first is lower: 0.518 for the first, 0.548 for the second.

Going from G25C C49U G63A to G25A G52U U54C, the yeast fitness falls from 0.83 to at most 0.5.

Compared with G25A C34U A65U, G25A G39C A57C is lower in yeast fitness: 0.671 for the first, at most 0.5 for the second.

Going from G25A G52A to G25A G52U, the yeast fitness rises from 0.572 to 0.627.

Going from G25A C33U to G25A C46U A57G, the yeast fitness rises from 0.655 to 0.676.

Compared with G25C C31U U32A, G25A C31G is higher in yeast fitness: at most 0.5 for the first, 0.906 for the second.

Going from G25A C31U to G25A C31A, the yeast fitness falls from 0.923 to 0.671.

First: G25A C62A A65C
Second: G25C A42C C61U
The yeast fitness of the first is higher: 0.517 for the first, at most 0.5 for the second.

Compared with G25A C34A, G25A C34U is lower in yeast fitness: 0.77 for the first, 0.574 for the second.

First: G25A G67A
Second: G25A U32A U53A A70C
The yeast fitness of the first is higher: 0.875 for the first, at most 0.5 for the second.

First: G25C A65G
Second: G25C C31G C62U
The yeast fitness of the first is higher: 1 for the first, 0.737 for the second.

Compared with G25A C29U, G25A C29G is lower in yeast fitness: 0.997 for the first, 0.721 for the second.

Going from G25C C49U U54G to G25A C30G U59C C66A, the yeast fitness falls from 0.58 to at most 0.5.

First: G25A C29G A43C C61A A69U
Second: G25C C49U G51A
The yeast fitness of the first is lower: at most 0.5 for the first, 0.568 for the second.

Going from G25A C46G A65U to G25A U54A C66A, the yeast fitness falls from 0.788 to at most 0.5.

Compared with G25A C31U G41U, G25C C34U G56A is lower in yeast fitness: 0.739 for the first, at most 0.5 for the second.

G25C A40G U47A A57C G63A and G25C C49U G51A A65C A69C cannot be ordered by yeast fitness: at most 0.5 for the first, at most 0.5 for the second.

First: G25A G38C G48A C60U
Second: G25C A42U
The yeast fitness of the first is lower: at most 0.5 for the first, 0.869 for the second.

Going from G25A C34G C46U U54A to G25C C29G C30U C49G, the yeast fitness rises from at most 0.5 to 0.61.

Going from G25C A69U to G25C C34G A57G, the yeast fitness falls from 0.929 to at most 0.5.

G25C C29U A65C A70U and G25C C29U A45C G58A cannot be ordered by yeast fitness: at most 0.5 for the first, at most 0.5 for the second.

First: G25C C55U
Second: G25C A43U G50A
The yeast fitness of the first is higher: 0.916 for the first, 0.704 for the second.

First: G25A U32A C46U A57U
Second: G25C C33G C60A
The yeast fitness of the first is higher: 0.609 for the first, at most 0.5 for the second.

First: G25A U32A U54G G56A
Second: G25A G68A
The yeast fitness of the first is lower: at most 0.5 for the first, 1.02 for the second.

G25A C33A A40G A70C and G25C A45G G50A C62G cannot be ordered by yeast fitness: at most 0.5 for the first, at most 0.5 for the second.

Compared with G25C G39C G44C C49U C60U G68C, G25A U32C G41A is higher in yeast fitness: at most 0.5 for the first, 0.546 for the second.

Going from G25A U47C G56C C60U A70U to G25C C29A A65U, the yeast fitness rises from at most 0.5 to 0.558.

G25C C27A C66U and G25C C29U C34G cannot be ordered by yeast fitness: at most 0.5 for the first, at most 0.5 for the second.

Compared with G25C G38C C60G, G25A U32A is lower in yeast fitness: 0.747 for the first, 0.744 for the second.

Going from G25A C29A C55A to G25C C29G A43C, the yeast fitness falls from 0.625 to at most 0.5.

G25C C29G A43G and G25C C29A U32A A65U cannot be ordered by yeast fitness: at most 0.5 for the first, at most 0.5 for the second.

First: G25C C31U A65U
Second: G25C C31G C61G C66G
The yeast fitness of the first is higher: 0.726 for the first, 0.674 for the second.

G25C C27G U47C and G25A C31G C55G cannot be ordered by yeast fitness: at most 0.5 for the first, at most 0.5 for the second.

First: G25A G48C C62A
Second: G25C C29G A43G C49G
The yeast fitness of the first is lower: 0.611 for the first, 0.647 for the second.

Compared with G25A U53A, G25A U53C is higher in yeast fitness: 0.741 for the first, 0.819 for the second.

G25A C34G G50C C62A and G25A G41A C61A A65U cannot be ordered by yeast fitness: at most 0.5 for the first, at most 0.5 for the second.

Compared with G25A C31G A45U, G25C C61A C66U is lower in yeast fitness: 0.612 for the first, at most 0.5 for the second.

Going from G25A C46U G50C to G25A U26C, the yeast fitness rises from 0.556 to 0.947.

Compared with G25A U26G, G25A C60A C66U is lower in yeast fitness: 0.805 for the first, at most 0.5 for the second.

First: G25A U32A U53A
Second: G25C C66U A69C
The yeast fitness of the first is lower: at most 0.5 for the first, 0.685 for the second.

G25A G41A C49U A69U showed a yeast fitness of 0.574.
